Measurements from ChEMBL document CHEMBL1147738, “Potent and selective mitogen-activated protein kinase kinase (MEK) 1,2 inhibitors. 1. 4-(4-bromo-2-fluorophenylamino)-1- methylpyridin-2(1H)-ones” (J Med Chem, 2006).
Values after ≈ are worked out from the molar mass of the structure shown.

Legend:
[1] = target: Dual specificity mitogen-activated protein kinase kinase 1 (Homo sapiens, UniProt Q02750); assay: Inhibitory activity against MEK1
[2] = Half life in rat at 10 mg/kg, po; type: ADME, organism-based; set-up: dose 10 mg/kg, route oral; settings: Sprague-Dawley, in vivo
How it was run: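 Male Sprague Dawley rats (6-10 weeks) were given 10 mg/kg by oral gavage (2 mg/mL in 1% CMC/0.5% Tween 80, 5 mL/kg). Tail-vein EDTA blood was drawn at 15 and 30 min and 1, 2, 4, 8, 12, 24, 48, 72 h. Plasma was quantified by LC/MS/MS after methanol precipitation. Parameters came from non-compartmental analysis.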

[3] = target: Protein kinase C alpha type (Homo sapiens) (UniProt P17252); assay: Inhibition of PKCa at 10 uM
How it was run: (§1)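 Kinase panel run at Upstate (Dundee). Each compound was tested at 10 µM against each enzyme and reported as % inhibition.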

[4] = target: Ribosomal protein S6 kinase alpha-1 (Homo sapiens) (UniProt Q15418); assay: Inhibition of MAPKAP-K1a at 10 uM; how it was run: as §1
Chain of Ribosomal protein S6 kinase alpha-1 (Homo sapiens) (Q15418 whole entry): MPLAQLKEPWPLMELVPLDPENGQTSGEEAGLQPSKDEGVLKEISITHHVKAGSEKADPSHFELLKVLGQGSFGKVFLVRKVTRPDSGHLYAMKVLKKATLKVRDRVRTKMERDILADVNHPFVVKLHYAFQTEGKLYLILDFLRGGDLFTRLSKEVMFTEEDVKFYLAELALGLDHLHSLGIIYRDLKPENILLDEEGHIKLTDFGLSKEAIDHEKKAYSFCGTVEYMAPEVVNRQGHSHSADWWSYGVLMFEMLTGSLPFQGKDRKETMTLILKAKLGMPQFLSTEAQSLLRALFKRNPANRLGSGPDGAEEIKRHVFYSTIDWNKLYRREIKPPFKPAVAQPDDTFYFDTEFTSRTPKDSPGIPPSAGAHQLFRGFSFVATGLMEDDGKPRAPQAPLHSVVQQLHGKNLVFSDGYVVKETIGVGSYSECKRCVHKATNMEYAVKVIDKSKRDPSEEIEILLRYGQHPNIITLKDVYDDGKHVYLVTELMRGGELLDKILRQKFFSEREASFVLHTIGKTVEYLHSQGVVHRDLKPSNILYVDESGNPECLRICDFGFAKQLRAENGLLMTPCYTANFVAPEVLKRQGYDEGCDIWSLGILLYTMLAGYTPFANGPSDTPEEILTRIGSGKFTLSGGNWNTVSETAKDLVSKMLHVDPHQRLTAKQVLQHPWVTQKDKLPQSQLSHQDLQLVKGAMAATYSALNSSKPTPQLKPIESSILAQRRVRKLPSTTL

HT-29 = assay: Inhibition of ERK phosphorylation in HT29 tumor bearing NCr-nu/nu mice after 4 hrs at 10 mg/kg, po; type: functional; settings: Mus musculus, HT-29, 4 h
[5] = Clearance in presence of human hepatocytes; type: ADME, cell-based, Liver, Hepatocyte
How it was run: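 Human hepatocytes (fresh or cryopreserved) diluted to 2 x 10⁶ viable cells/mL in supplemented Krebs-Henseleit buffer pH 7.3, mixed 1:1 with 2 µM compound working solution. Incubated at 37 °C, 5% CO₂, duplicates, one plate per timepoint. Quenched with labetalol internal standard and centrifuged; compound remaining measured by LC-MS/MS (ESI+, MRM).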

[6] = target: Mitogen-activated protein kinase 8 (Homo sapiens) (UniProt P45983); assay: Inhibition of JNK/SAPK1c at 10 uM; how it was run: as §1
Chain of Mitogen-activated protein kinase 8 (Homo sapiens) (P45983 whole entry): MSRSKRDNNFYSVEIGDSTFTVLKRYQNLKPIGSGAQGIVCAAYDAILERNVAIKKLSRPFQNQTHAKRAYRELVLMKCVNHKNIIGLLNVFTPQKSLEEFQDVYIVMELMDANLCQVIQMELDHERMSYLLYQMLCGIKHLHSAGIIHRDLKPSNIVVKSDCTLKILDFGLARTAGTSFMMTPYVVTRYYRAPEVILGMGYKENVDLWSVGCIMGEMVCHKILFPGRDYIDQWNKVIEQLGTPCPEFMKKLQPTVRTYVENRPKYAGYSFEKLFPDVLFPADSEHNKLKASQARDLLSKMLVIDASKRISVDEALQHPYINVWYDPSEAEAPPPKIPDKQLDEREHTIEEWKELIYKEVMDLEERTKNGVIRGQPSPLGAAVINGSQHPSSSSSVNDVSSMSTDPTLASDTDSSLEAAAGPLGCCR

Malme-3M = assay: Inhibition of basal ERK phosphorylation in Malme-3M cells; type: functional, Homo sapiens
Rattus norvegicus = assay: AUC in rat at 1 mg/kg, iv; type: ADME, organism-based, Sprague-Dawley, Plasma; set-up: dose 1 mg/kg, route intravenous; settings: in vivo
How it was run: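 Male Sprague Dawley rats (6-10 weeks), fed ad lib, dosed IV at 1 mg/kg (1 mg/mL in 10% DMSO/90% normal saline, 1 mL/kg). Tail-vein EDTA blood sampled 1, 5, 15, 30 min and 1, 2, 4, 8, 12, 24 h. Plasma analysed by LC/MS/MS after methanol protein precipitation, range 9 ng/mL to 20 µg/mL. Parameters derived by non-compartmental analysis.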

[7] = target: T1, Lymphokine-activated killer T-cell-originated protein kinase (Homo sapiens) (UniProt Q96KB5); assay: Inhibition of PBK at 10 uM; how it was run: as §1
T1 sequence (whole entry): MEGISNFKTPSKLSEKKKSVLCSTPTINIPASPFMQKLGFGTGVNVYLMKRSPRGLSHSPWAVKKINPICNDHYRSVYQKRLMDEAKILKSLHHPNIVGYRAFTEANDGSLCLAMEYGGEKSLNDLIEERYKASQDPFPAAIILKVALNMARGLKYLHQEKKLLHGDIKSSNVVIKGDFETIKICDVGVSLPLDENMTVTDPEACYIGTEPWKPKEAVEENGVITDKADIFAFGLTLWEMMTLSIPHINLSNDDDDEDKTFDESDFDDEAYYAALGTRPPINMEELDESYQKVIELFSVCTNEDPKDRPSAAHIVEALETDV

[8] = Aqueous solubility at pH 6.5; type: physicochemical
How it was run: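 Thermodynamic shake-flask method: crystalline solid (0.5 mg, crystallinity confirmed by polarizing microscopy) in 0.5 mL 10 mM potassium phosphate, pH 6.5, swirled 24 h at room temperature. Filtered aliquots were quantified by HPLC-PDA against a calibration curve.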

Chain of Dual specificity mitogen-activated protein kinase kinase 1 (Q02750 whole entry): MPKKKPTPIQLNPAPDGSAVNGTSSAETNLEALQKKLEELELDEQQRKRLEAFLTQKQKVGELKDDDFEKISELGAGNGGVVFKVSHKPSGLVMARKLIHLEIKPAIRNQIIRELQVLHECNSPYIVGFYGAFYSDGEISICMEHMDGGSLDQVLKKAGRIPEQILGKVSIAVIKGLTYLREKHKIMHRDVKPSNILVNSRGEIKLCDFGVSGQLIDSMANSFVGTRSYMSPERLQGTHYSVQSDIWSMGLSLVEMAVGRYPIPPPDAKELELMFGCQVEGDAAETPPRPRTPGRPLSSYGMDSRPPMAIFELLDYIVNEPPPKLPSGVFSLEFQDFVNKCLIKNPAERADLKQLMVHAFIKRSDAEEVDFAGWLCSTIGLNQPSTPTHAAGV

IC50 [1] [nM]	half-life [2] [h]	inhibition [3] [%]	inhibition [4] [%]	CLhep predicted [5] [mL/min/kg]	inhibition [6] [%]	AUC (Rattus norvegicus) [ng·h/mL]	solubility [8] [µg/mL]	SMILES	inhibition in vivo at 10 mg/kg (HT-29) [%]	Activity (Malme-3M) [nM]	inhibition [7] [%]
105	4.7	0	-8	5	7	11500	200 (≈ 521 µM)	CONC(=O)c1cn(C)c(=O)c(C)c1Nc1ccc(Br)cc1F	> 80	39	-4
18	3	-3	-9	6	23	2260	450 (≈ 1090 µM)	Cc1c(Nc2ccc(Br)cc2F)c(C(=O)NOCCO)cn(C)c1=O	> 80	2	-8
	4.7	7	3	5	23	8900	60 (≈ 151 µM)	CCONC(=O)c1cn(C)c(=O)c(C)c1Nc1ccc(Br)cc1F	> 80	10.6	3
